According to ChEMBL document CHEMBL3576811, “Small Molecule Disruptors of the Glucokinase-Glucokinase Regulatory Protein Interaction: 5. A Novel Aryl Sulfone Series, Optimization Through Conformational Analysis” (J Med Chem, 2015):

Key:
Format in all cases: ADME, organism-based
Rattus norvegicus = experiment: Free plasma concentration in Sprague-Dawley rat at 10 mg/kg, po after 4 hrs; settings: in vivo
Summary of the method: (§1)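 Sprague-Dawley rats given one 10 mg/kg oral dose in 1% Tween 80, 2% HPMC, 97% water. Plasma drug levels followed over time, giving Cmax, time to Cmax and AUC. Free concentration derived using the fraction unbound from rapid equilibrium dialysis.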

[1] = Oral bioavailability in Sprague-Dawley rat at 10 mg/kg; settings: in vivo
[2] = Cmax in Sprague-Dawley rat at 10 mg/kg, po after 4 hrs; parameters: dose 10 mg/kg, route oral; settings: in vivo; summary of the method: as §1
[3] = Volume of distribution at steady state in Sprague-Dawley rat at 2 mg/kg, iv; settings: in vivo, read-out: Vdss
Summary of the method: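 Sprague-Dawley rats dosed intravenously at 2 mg/kg in 100% DMSO. Plasma clearance, steady-state volume of distribution and terminal half-life derived from the plasma concentration-time profile.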

[4] = AUC in Sprague-Dawley rat at 10 mg/kg, po; settings: in vivo; summary of the method: as §1

With `C[C@](O)(CO)c1ccc(-c2ncc(S(=O)(=O)c3ccc(N)nc3)s2)c(Cl)c1` the “Cp(f)” value (Rattus norvegicus) was 0.43 µM, the bioavailability [1] was 82% and the Cmax [2] was 57.6 µM. The Vd [3] was 0.18 L/kg and the AUC [4] was 568 µM·h.
